Sampled rows, rich in hits. Any-hit rate of the full collection: about 2.5%.
MEKK3 PB1 HTS: MEKK3-MEK5 PB1 interaction, increase or decrease; bead-based flow cytometry, Alexa488-MEK5 binding to MEKK3; actives lie on both sides; 0 = blocked by unlabeled MEK5, 100 = vehicle; binding response (% of control), % at 10 µM; 290,000 compounds, 1.4% hits; AID 1529;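 active = binding response more than 3 SD above or below the average of its plate-row segment, actives on both sides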;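 note: Alexa488 bead fluorescence after subtracting the streptavidin-only scavenger bead signal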
Target sequence (Q99759 whole entry, looked up): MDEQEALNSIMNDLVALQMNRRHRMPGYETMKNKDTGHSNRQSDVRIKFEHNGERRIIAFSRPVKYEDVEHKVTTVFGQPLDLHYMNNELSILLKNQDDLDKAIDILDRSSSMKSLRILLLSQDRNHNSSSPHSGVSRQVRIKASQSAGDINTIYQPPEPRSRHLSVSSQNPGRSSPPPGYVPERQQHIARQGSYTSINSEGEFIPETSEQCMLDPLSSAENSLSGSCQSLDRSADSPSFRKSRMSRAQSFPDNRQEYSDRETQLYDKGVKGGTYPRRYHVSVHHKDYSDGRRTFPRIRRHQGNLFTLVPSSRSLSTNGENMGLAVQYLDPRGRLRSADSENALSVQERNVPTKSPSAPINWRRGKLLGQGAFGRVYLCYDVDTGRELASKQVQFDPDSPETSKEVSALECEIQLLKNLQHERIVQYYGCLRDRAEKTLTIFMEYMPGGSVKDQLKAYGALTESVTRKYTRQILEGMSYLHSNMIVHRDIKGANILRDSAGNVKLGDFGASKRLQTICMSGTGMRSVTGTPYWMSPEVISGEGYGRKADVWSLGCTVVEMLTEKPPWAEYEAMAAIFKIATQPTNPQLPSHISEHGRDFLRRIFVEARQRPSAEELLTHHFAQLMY
MEKK2 WT-MEK5: raises or lowers MEK5 binding to wildtype human MEKK2 PB1 domain | Q9Y2U5 | binding response (% of control), % at 10 µM | AID 1531 | bead flow cytometry, Alexa488-MEK5 binding to MEKK2 WT; actives lie on both sides | 290,000 compounds, 1.1% hits; in the data active = binding response below about 67% or above about 130%
Rce1 inh: yeast Ras-converting enzyme inhibition; yeast membranes, quenched prenylated peptide cleavage fluorescence; 290,000 compounds, 0.27% hits; AID 2563; calls only;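 active = fall in fluorescence gain of 50% or more versus controls, with final raw signal at or below 3038400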;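 note: plate controls were neutral control wells for no effect and wells lacking membranes for full effect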
UCH37 inh: human UCH37 deubiquitinating enzyme inhibition. Q9Y5K5. inhibition, % (concentration not given with the values). purified proteasome/UCH37, Ub-AMC cleavage fluorescence. 330,000 compounds, 0.33% hits;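 active = mean inhibition over replicate wells above about 20%, limit read from the data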;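 note: 0% = compound-free wells with enzyme and 100% = wells lacking proteasome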
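Material: human UCH37 enzyme supplied as purified proteasome complex / Amount: 0.15 nM proteasome as dispensed / Buffer or medium: pH 7.4 Tris-HCl (50 mM) with ovalbumin, ATP-MgCl2, DTT / Times: preincubation 30 min, reaction 25 min, room temperature / Technique: AMC fluorescence from Ub-AMC cleavage, excitation 355 nm, emission 460 nm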
MEKK2 mut-MEK5: signal of MEK5 binding to mutant human MEKK2 PB1 domain; 290,000 compounds, 0.35% hits; AID 1530; bead flow cytometry, Alexa488-MEK5 binding to MEKK2 mutant; percent response, % at 10 µM; in the data active = percent response above about 24%, passing the limit was not always enough
T cell HTS: T cell immune modulation candidate; 2C CD8+ T cell-vesicle binding, flow cytometry; hits give low values; response (vesicle binding), % at 7 µM; 330,000 compounds, 0.068% hits; AID 2052;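 active = response, share of CD8 T cells binding vesicles, and their 90th percentile fluorescence all below set limits, cut at about 80% in these data, passing the limit was not always enough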;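 note: values below 100% mean blocked vesicle binding to the CD8+ T cells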
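Test system: purified 2C TCR transgenic mouse naive CD8+ T cells. Probe or stimulus: QL9-peptide-loaded Drosophila micro-vesicles bearing Ld, ICAM-1 and B7-1. Incubation: binding step 1.5 h, 37 °C, antibody labelling 20 min, ice. Measured by: flow cytometry of vesicle-bound cells.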
MEKK2wt confirm: raises or lowers MEK5 binding to wildtype human MEKK2, retest | 5,900 compounds, 2.4% hits | binding response (% of control), % at 10 µM | shares compounds with MEKK3 PB1 HTS | AID 1892 | bead flow cytometry, Alexa488-MEK5 binding to MEKK2 WT; actives lie on both sides; in the data active = binding response below about 16% or above about 210%; inactive = in between
MEKK2mut confirm: signal of MEK5 binding to mutant human MEKK2, retest | AID 1893 | 5,900 compounds, 2% hits | percent response, % at 10 µM | shares compounds with MEKK3 PB1 HTS | bead flow cytometry, Alexa488-MEK5 binding to MEKK2 mutant; in the data active = percent response mostly above about 71%, no sharp cut-off; inactive = mostly below about 38%;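 note: higher means compound restores mutant binding toward wildtype level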
MEKK3-MEK5 inh: confirmation of inhibitors of MEK5 binding to human MEKK3. shares compounds with MEKK3 PB1 HTS. bead flow cytometry, Alexa488-MEK5 binding to MEKK3; hits give low values. binding response (% of control), % at 10 µM. 5,900 compounds, 1.8% hits. AID 1894;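 active = binding response below 72% of control, or above a set upper limit, though filed actives all read lower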;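 note: 100% = DMSO only wells and 0% = binding blocked by excess unlabeled MEK5; lower values mean stronger disruption of MEK5 binding to MEKK3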
Active calls of the source: *; i = inactive; · = no result shown; [ ] = another dose, or the depositor's remark.

SMILES | MEKK3 PB1 HTS | MEKK2 WT-MEK5 | Rce1 inh | UCH37 inh | MEKK2 mut-MEK5 | T cell HTS | MEKK2wt confirm | MEKK2mut confirm | MEKK3-MEK5 inh
COc1ccc(-n2cc(CNC3CCN(C)CC3)c(-c3cccc(F)c3)n2)cc1 | 108 | 169* | i | -1 | 49 | 235 | 150 | 36 | 109
COCC(=O)O[C@]1(CCN(C)CCCc2nc3ccccc3[nH]2)CCc2cc(F)ccc2[C@@H]1C(C)C | 118 | 172* | i | 3 | 19 | 659 | 136 | 21 | 107
N=C1/C(=C\c2ccc(SCc3ccccc3)o2)C(=O)N=C2SC(CC(=O)N3CCOCC3)=NN12 | 48*[inhibitor] | 50 | i | 11 | -12 | 173 | 94 | -6 | 94
Cc1cccc(NCC(=O)NN=Cc2ccc[nH]2)c1 | · | · | · | 2 | · | · | · | · | ·
COc1ccc(C2=CC(=O)OC3(CCCCC3)O2)cc1 | 98 | 92 | i | 2 | -1 | 643 | · | · | ·
O=C(NCc1ccco1)C1CCN(c2nnc(-n3cccc3)s2)CC1 | 105 | 101 | i | 2 | 9 | 332 | · | · | ·
O=C(COc1cccc2ccccc12)NN=Cc1ccc(Sc2nc3ccccc3s2)o1 | · | · | · | 2 | · | · | · | · | ·
CN(C)CCN(C(=O)c1cc(Cl)sc1Cl)c1nc2ccc(F)cc2s1 | 112 | 118 | i | 3 | 25 | 234 | · | · | ·
CCCCNC(=O)CNC(=S)N(Cc1ccccc1F)C1CCCCC1 | 131* | 112 | i | 2 | 0 | 89 | 97 | -2 | 102
COc1cc2c(cc1NC(=O)Nc1ccc(C)cc1)oc1ccccc12 | 113 | 141* | i | -37 | 24* | 331 | 132 | -1 | 95
CCc1nnc(NC(=O)Cc2c[nH]c3ccccc23)s1 | 138* | 121 | i | 0 | 7 | 424 | 103 | 5 | 107
C=CCSc1nc2c(c(=O)[nH]1)C(c1ccccc1)C(C#N)=C(N)O2 (stereo not given) | 132* | 108 | i | 6 | 30 | 492 | 98 | -5 | 97
COC(=O)NN=C1CCCc2ccccc21 | · | · | · | 1 | · | · | · | · | ·
O=C(CCN1CCCCC1)NN=Cc1c[nH]c2ccccc12 | · | · | · | 8 | · | · | · | · | ·
CC1(C)OC(=O)C(=CNC(=O)c2c(F)cccc2F)C(=O)O1 | 72*[inhibitor] | 82 | · | 1 | -4 | 141 | 92 | -3 | 95
C(=NN1CCN(c2ccccc2)CC1)c1cccs1 | · | · | · | 3 | · | · | · | · | ·
CCn1ncc(C2=NOC(C(=O)Nc3ccc4c(c3)OCO4)C2)c1C (stereo not given) | 2.0*[inhibitor] | 1.0*[inhibitor] | i | 2 | -41 | 181 | 101 | -2 | 105
COc1ccc(-c2c(C)nn3c(-c4ccccc4)cc(C)nc23)cc1 | 112 | 104 | i | -1 | 5 | 639 | · | · | ·
Cc1cc(C)nc(SCc2ccc(C(=O)NN=C3CC(C)CC(C)(C)C3)cc2)n1 (stereo not given) | · | · | · | 4 | · | · | · | · | ·
O=C(N1CCN(c2ccccc2F)CC1)C12CC3CC(CC(C3)C1)C2 | 104 | 101 | i | 3 | 0 | 378 | · | · | ·
CCC(=NNC(=S)Nc1cccc(C)c1)c1ccccc1 | · | · | · | 3 | · | · | · | · | ·
CC(=O)NC1=NN(C(C)=O)C2(CCCC2)S1 | 132* | 119 | i | -1 | 0 | 397 | 107 | 6 | 105
COc1ccc(C=NNC(=S)NC2CCS(=O)(=O)C2)cc1 (stereo not given) | · | · | · | 8 | · | · | · | · | ·
C#CCOCCOCCOCCNc1nc(N2CCN(C(=O)C([C@@H](C)CC)n3cc(C(N)COC(=O)C(F)(F)F)nn3)CC2)nc(N2CCN(C(=O)[C@H](Cc3cc4ccccc4[nH]3)n3cc(C(N)CO)nn3)CC2)n1 (stereo not given in full) | 101 | 143* | i | 2 | 11 | 575 | 189 | 58 | 108
Cc1cccc(C(=O)Nc2cccc(C(=O)NN=Cc3ccccn3)c2)c1 | · | · | · | -1 | · | · | · | · | ·
SMILES | MEKK3 PB1 HTS | MEKK2 WT-MEK5 | Rce1 inh | UCH37 inh | MEKK2 mut-MEK5 | T cell HTS | MEKK2wt confirm | MEKK2mut confirm | MEKK3-MEK5 inh
CCCCNC(=S)N(C)N=Cc1c(F)cccc1F | · | · | · | 0 | · | · | · | · | ·
CON=Cc1ccc(Oc2ccc(C)cc2)c([N+](=O)[O-])c1 | · | · | · | 2 | · | · | · | · | ·
Cc1ccc(/C=N/NC(=O)c2cccs2)o1 | 128* | 110 | i | · | 1 | 307 | 104 | 8 | 103
C(=C\c1ccccc1)/CN1CCN(C(c2ccccc2)c2ccccc2)CC1 | 109 | 165* | i | 4 | 14 | 514 | 162 | 24 | 103
O=C(NN=Cc1ccc2c(c1)OCO2)c1sc2cccc(Cl)c2c1Cl | · | · | · | -27 | · | · | · | · | ·
CC1(C)CC2CC(C)(CN2C(=O)C23CCC(C)(C(=O)C2)C3(C)C)C1 (stereo not given) | 128* | 102 | i | 2 | 0 | 509 | 92 | -8 | 97
COc1cc2c(cc1NC(=S)Nc1cccc(C)c1)oc1ccccc12 | 97 | 101 | i | -2 | -2 | 492 | · | · | ·
CC(=O)c1cccc(N(C(=O)c2cnccn2)C(C(=O)NCc2ccccc2)c2ccco2)c1 (stereo not given) | 124* | 118 | i | 3 | 9 | 219 | 100 | 5 | 97
O=C(Nc1ccc(Nc2ccccc2)cc1)c1ccc(Cl)cc1[N+](=O)[O-] | · | · | i | 6 | · | i | · | · | ·
COC(=O)c1c(NC(=O)c2nc3ccccc3s2)sc2c1CC(C)(C)NC2(C)C | 108 | 210* | i | -68 | 69* | 836 | 186 | 42 | 110
CN1CCN(CCCNC(=S)Nc2ccc(F)c(Cl)c2)CC1 | 101 | 97 | i | -1 | -4 | 248 | · | · | ·
O=S(=O)(/C=C/c1ccccc1)N1CCN(c2ccc(F)cc2)CC1 | 74*[inhibitor] | 82 | i | 1 | -10 | 107 | 105 | 5 | 105
COC(=O)c1ccc(COc2ccc(C=NNc3cccc(C(=O)O)c3)cc2)cc1 | · | · | · | 2 | · | · | · | · | ·
COc1ccc(CCC(=O)Nc2nnc(C(C)(C)C)s2)cc1 | 106 | 110 | i | 4 | 6 | 291 | · | · | ·
NC(=O)C(c1ccccn1)c1ncc(C(F)(F)F)cc1Cl (stereo not given) | 40*[inhibitor] | 52 | i | 0 | -14 | 174 | 101 | -1 | 103
CCc1cc(=O)oc2cc(OCC(=O)NC3CC(C)(C)NC(C)(C)C3)ccc12 | 103 | 111 | i | -13 | 4 | 627 | · | · | ·
Cc1cc(C(=O)NN=Cc2c3ccccc3cc3ccccc23)n[nH]1 | · | · | · | -2 | · | · | · | · | ·
CCCn1nc(C(=O)OCC(=O)c2ccc3c(c2)NC(=O)CO3)c2ccccc2c1=O | 132* | 97 | i | 5 | 7 | 204 | 112 | 8 | 106
CN1CCN(Cn2cc(/C=C/C(=O)c3ccccc3)c3ccccc32)CC1 | 104 | 142* | i | · | 18 | 241 | 111 | 1 | 101

From PubChem BioAssay
